Results reported in ChEMBL document CHEMBL1132183 (J Med Chem, 1999).

Tests used:
[1] = molecular target: T1, Alpha-1B adrenergic receptor (Homo sapiens, UniProt P35368); assay: Displacement of [3H]prazosin from human cloned Alpha-1B adrenergic receptor
T1 sequence (P35368 whole entry): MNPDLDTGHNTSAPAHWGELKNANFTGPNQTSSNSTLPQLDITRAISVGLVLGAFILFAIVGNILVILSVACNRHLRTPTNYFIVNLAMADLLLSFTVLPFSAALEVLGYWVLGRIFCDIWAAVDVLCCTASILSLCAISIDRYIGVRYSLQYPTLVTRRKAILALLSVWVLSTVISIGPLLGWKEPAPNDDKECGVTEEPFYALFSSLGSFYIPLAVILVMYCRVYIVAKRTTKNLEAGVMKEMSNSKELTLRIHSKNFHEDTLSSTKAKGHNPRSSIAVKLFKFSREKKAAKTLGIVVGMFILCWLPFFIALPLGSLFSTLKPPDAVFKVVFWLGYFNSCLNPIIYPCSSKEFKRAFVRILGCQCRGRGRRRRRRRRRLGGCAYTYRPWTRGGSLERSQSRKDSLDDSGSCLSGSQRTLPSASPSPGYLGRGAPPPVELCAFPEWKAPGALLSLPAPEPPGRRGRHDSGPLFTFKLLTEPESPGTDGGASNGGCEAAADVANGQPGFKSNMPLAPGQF
In short: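 CHO cells stably transfected with each human α1 subtype; 30 μg membrane protein in 50 mM Tris-HCl pH 7.4 with 0.1–0.4 nM [3H]prazosin, 30 min at 25 °C. Competitors 1 pM–10 μM. Nonspecific binding defined with 10 μM phentolamine. Filtration, scintillation counting. Ki by Cheng–Prusoff; 2–3 experiments in triplicate.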

[2] = molecular target: T2, Alpha-1A adrenergic receptor (Rattus norvegicus) (UniProt P43140); assay: Antagonist activity against Alpha-1A adrenergic receptor (-)-noradrenaline-induced contraction of rat prostatic vas deferens; assay type: functional, tissue-based
T2 sequence (whole entry): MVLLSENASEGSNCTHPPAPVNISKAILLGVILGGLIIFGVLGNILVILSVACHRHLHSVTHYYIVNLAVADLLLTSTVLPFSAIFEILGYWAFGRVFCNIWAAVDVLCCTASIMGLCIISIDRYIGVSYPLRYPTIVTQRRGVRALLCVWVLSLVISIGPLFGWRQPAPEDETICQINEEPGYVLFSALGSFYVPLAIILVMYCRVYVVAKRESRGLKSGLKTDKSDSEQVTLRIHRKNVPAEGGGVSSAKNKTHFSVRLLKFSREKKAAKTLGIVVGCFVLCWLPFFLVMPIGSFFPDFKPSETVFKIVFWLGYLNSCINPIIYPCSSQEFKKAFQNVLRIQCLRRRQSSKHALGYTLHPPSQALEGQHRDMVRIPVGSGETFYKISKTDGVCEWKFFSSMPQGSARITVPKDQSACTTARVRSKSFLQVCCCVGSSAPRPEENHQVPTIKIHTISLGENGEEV
In short: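 Isolated rat prostatic vas deferens with 0.01 μM desipramine in the bath. Isotonic cumulative (–)-noradrenaline curves were run at 30-min intervals: first discarded, second as control, then antagonist equilibrated 30 min before a new curve. pKb by Arunlakshana–Schild from dose ratios of EC50, at 2–3 antagonist concentrations, each tested four times.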

[3] = molecular target: T3, Alpha-1B adrenergic receptor (Rattus norvegicus) (UniProt P15823); assay: Antagonism of Alpha-1B adrenergic receptor subtype (-)-phenylephrine-induced contraction of rat spleen; assay type: functional, tissue-based
T3 sequence (whole entry): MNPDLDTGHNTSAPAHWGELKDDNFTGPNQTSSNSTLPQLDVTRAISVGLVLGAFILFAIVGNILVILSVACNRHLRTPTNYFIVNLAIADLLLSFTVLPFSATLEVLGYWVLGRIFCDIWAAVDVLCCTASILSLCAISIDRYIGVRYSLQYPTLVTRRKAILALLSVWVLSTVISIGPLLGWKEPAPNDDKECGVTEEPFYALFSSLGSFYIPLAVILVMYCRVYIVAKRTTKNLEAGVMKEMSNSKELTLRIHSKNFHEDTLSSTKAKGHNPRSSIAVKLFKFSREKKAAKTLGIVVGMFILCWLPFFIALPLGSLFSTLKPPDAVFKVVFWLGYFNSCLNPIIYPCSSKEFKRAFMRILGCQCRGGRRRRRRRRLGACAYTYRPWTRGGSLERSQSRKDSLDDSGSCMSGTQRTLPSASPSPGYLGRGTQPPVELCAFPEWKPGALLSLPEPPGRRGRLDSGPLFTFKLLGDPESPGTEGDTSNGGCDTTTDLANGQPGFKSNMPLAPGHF
In short: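 Rat spleen, isometric cumulative (–)-phenylephrine curves at 30-min intervals; first discarded, second taken as control. Antagonist was equilibrated 30 min before the next curve.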

Row | Structure (SMILES) | Ki [1] | pKb [2] | pKb [3]
1 | O[C@@H]1[C@H](NC[C@@H]2COc3ccccc3O2)CC[C@H]1Oc1ccccc1 | 0.0933 µM | 6.1 | 6.83
2 | O[C@@H]1[C@H](NC[C@H]2COc3ccccc3O2)CC[C@H]1Oc1ccccc1 | – | 6.55 | 7.13
3 | O[C@H]1[C@@H](NC[C@H]2COc3ccccc3O2)CC[C@@H]1Oc1ccccc1 | 1.82 µM | 5.65 | 5.79
4 | O[C@H]1[C@@H](NC[C@@H]2COc3ccccc3O2)CC[C@@H]1Oc1ccccc1 | > 1 µM | < 5 | 5.44
